High-throughput results (PubChem)
EphB4 antag – EphB4-ephrin-B2 interaction antagonism; P54760; EphB4 LBD / TNYL-RAW-Alexa532 peptide, fluorescence polarization; inhibition, % at 7 µM; actives 0.15% (n = 97,000); AID 720;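 active means inhibition above the screen-wide mean inhibition plus 3 SD, cut at about 15% in these data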
Target sequence (P54760 whole entry, looked up, the tested form may be a part): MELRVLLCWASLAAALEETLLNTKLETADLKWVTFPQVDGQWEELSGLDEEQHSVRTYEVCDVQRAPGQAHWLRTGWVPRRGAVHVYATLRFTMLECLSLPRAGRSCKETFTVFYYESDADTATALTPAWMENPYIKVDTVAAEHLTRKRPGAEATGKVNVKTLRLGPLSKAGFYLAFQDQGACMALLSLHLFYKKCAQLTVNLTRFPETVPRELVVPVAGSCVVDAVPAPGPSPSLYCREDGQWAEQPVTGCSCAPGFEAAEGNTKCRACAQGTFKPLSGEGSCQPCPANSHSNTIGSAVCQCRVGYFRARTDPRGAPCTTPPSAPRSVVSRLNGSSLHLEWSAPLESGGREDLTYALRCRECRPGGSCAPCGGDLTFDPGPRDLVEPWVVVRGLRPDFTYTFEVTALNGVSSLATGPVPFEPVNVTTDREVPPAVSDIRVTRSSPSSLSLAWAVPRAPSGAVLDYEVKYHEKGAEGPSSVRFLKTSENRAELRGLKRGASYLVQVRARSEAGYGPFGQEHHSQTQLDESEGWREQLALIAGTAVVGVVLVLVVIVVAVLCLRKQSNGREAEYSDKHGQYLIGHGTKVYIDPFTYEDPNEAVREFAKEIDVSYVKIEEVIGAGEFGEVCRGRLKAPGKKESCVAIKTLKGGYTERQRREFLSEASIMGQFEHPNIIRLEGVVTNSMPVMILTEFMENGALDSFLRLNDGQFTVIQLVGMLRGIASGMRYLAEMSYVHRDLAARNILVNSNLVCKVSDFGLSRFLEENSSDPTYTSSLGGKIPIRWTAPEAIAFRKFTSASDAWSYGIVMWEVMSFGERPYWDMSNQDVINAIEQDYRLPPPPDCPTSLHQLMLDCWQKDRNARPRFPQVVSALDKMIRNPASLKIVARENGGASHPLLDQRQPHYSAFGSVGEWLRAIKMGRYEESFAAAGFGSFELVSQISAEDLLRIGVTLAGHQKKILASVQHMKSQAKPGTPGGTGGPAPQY
PLK1 PBD inh – blocks phosphopeptide binding to human Plk1 polo box domain; actives 0.13% (n = 97,000); P53350; inhibition, %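 (tested at about 20 µM)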; Plk1 PBD phosphopeptide binding, fluorescence polarization; in the data active means inhibition above about 34%, passing the limit was not always enough
Rev-RRE block – disrupts HIV-1 Rev binding to RRE RNA; inhibition, % at 8 µM; P05866; Rev peptide-RRE RNA binding, FRET; actives 0.79% (n = 97,000);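 active means inhibition above the screen-wide mean plus 3 SD, cut at about 35% in these data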
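Probe or stimulus: fluorescein-Rev peptide as binding partner; assay system: Cy5-tagged RRE RNA duplex with fluorescein-tagged Rev peptide; timing: 5 min compound–RNA preincubation, then 15 min with peptide, 25 °C; medium: HEPES pH 7.5 buffer with KCl, MgCl2, NaCl and EDTA; signal: fluorescein-to-Cy5 FRET, 480 nm excitation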
PostGolgi yeast – growth inhibition of a yeast mutant, post-Golgi transport screen; post-Golgi transport phenotypic cell assay; inhibition, % at 10 µM; actives 0.9% (n = 98,000); AID 739;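 further: yeast cells grown in 1536-well plates; yeast grown about 18 h at 30C before absorbance read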
PostGolgi ctrl – yeast control strain growth, post-Golgi counter-screen. efflux-deficient yeast background strain, growth absorbance A615, 16 h. inhibition, % at 10 µM. actives 5% (n = 98,000). AID 738
PLK1 kinase inh – inhibitors of human PLK1 kinase. recombinant PLK1 kinase, TR-FRET peptide phosphorylation. inhibition, % at 10 µM. actives 0.53% (n = 97,000). AID 619;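 active means inhibition of 50% or more in the single-concentration screen; inactive means inhibition below 50%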
Hits are given with their value; - = inactive; . = no result given; [ ] = another dose, or the depositor's remark. In the library only some 6.4% were active in any assay of this set; here they are far more common. Unless noted, no stated cut-off is given here; in the data, active means inhibition above about 30%; inactive means the rest.

SMILES | EphB4 antag | PLK1 PBD inh | Rev-RRE block | PostGolgi yeast | PostGolgi ctrl | PLK1 kinase inh
CCNc1nc(NC(C)C)nc(SCCOc2ccc(C)cc2)n1 | - | - | - | - | 31.0 | -
CCOC(=O)c1nnn(-c2nonc2N)c1CN(CC)c1ccccc1 | - | - | - | - | - | -
OC1(c2cn(Cc3ccccc3)nn2)CCCCC1 | - | - | - | - | 38 | -
CCNc1nc(NC(C)C)nc(OCCNS(=O)(=O)c2cc(C)ccc2C)n1 | - | - | - | - | - | -
CCCN1C(=O)/C(=C/c2c(NCCCOCC)nc3c(C)cccn3c2=O)SC1=S | - | - | 76.0 | - | - | -
COC(=O)c1nn(-c2ccccc2)c(Sc2ccc(Cl)cc2)c1/C=N/O | - | - | - | - | - | -
N#CCSc1nnc(Cc2cccc3ccccc23)n1C1CCCCC1 | - | - | - | - | - | -
CN(C)c1nc(OCCOC(=O)Nc2ccc(Cl)cc2Cl)nc(N(C)C)n1 | . | . | . | - | 34 | .
COc1ccc(-c2cc(N)n(S(=O)(=O)c3ccc(F)cc3)n2)cc1OC | - | - | - | - | - | -
Clc1ccc2[nH]c3c(NCCN4CCOCC4)ncnc3c2c1 | . | . | . | - | 30 | .
CCc1nnc2sc(-c3cc(-c4ccccc4)nc4ccccc34)nn12 | - | - | - | - | 34 | -
CCCCOCCCNC(=O)c1ccc(OCC)cc1 | - | - | - | - | - | -
O=C(CC1Oc2ccccc2NC1=O)NC1CC1 (centres undefined) | - | - | - | - | - | -
COc1ccc(OC)c(-n2c(SCC(N)=O)nnc2-c2c[nH]c3ccccc23)c1 | - | - | - | - | - | 69.6
CCOC(=O)C1=C(N2CCCCC2)c2cc3c(n2C1=O)CCCC3 | - | - | - | - | 33.0 | -
Cn1cccc1Cc1nnc(SCC(=O)N2CCc3ccccc32)n1-c1ccc(F)cc1 | . | . | . | - | - | .
CCn1c2ccccc2c2cc(N)ccc21 | - | - | 57.1 | - | - | -
COc1ccc(S(=O)(=O)NCc2ccco2)c2ccccc12 | . | . | . | - | 34 | .
CN(C)c1ccc(/C=c2\sc3n(c2=O)CCCN=3)cc1 | - | - | 37 | - | - | -
N#Cc1c(N)nc(SCc2ccccn2)c(C#N)c1-c1cccs1 | - | - | - | - | 54 | -
Cc1ccc(Cl)cc1N1CCN(C(CC(C)C)c2nnnn2CC2CCCO2)CC1 (centres undefined) | - | - | - | - | - | -
CCCOC(=O)c1ccc(Oc2cn[nH]c2-c2ccc(OCC)cc2O)cc1 | - | - | - | - | - | -
COc1ccc(S(=O)(=O)N2CCCC(C(=O)N3CCCCCC3)C2)cc1 (centres undefined) | - | - | - | - | 66 | -
Cc1cccc(C)c1NC(=O)C(c1cccs1)N(Cc1ccco1)C(=O)Cn1nnc2ccccc21 (centres undefined) | . | . | . | - | - | .
CCOC(=O)c1c(C#N)c(SCC(=O)Nc2ccc(OC)cc2)nc2c1CN(CC)CC2 | - | - | - | - | - | -
SMILES | EphB4 antag | PLK1 PBD inh | Rev-RRE block | PostGolgi yeast | PostGolgi ctrl | PLK1 kinase inh
O=C(COc1ccccc1)NNc1c2ccccc2nc2ccccc12 | - | - | - | - | 44 | -
N#Cc1cccc(NC(=O)CN2NS(=O)(=O)c3ccccc3C2=O)c1 | - | - | - | - | - | -
COc1ccc(/C=N/NS(=O)(=O)c2ccccc2)cc1OC(=O)c1ccc(C)cc1 | - | - | - | - | - | -
Cc1onc(-c2c(F)cccc2Cl)c1C(=O)Nc1sc2c(c1C(N)=O)CCC2 | - | - | - | - | 33 | -
N#Cc1c(NC(NC(=O)c2ccco2)C(=O)c2ccccc2)sc2c1CCCC2 (centres undefined) | - | - | - | 41 | 81 | -
COc1cccc(C(=O)CSc2nnc(CNS(C)(=O)=O)n2-c2ccc(C)cc2)c1 | - | - | - | - | - | -
COc1ccc(Cn2nnnc2C(CC(C)C)N2CCN(c3ccccc3)CC2)cc1 (centres undefined) | - | - | - | - | 63 | -
Cc1onc(-c2ccccc2)c1C(=O)Nc1sc2c(c1C(N)=O)CCC2 | - | - | - | - | 37 | -
CCCCN(NC(C)=O)c1nc(Cl)nc(NC(C)C)n1 | - | - | - | - | - | -
CCOC(=O)Nc1ccc2c(C)cc(=O)oc2c1 | - | - | - | - | 33.5 | -
Cc1ccc(N=C(NO)c2nonc2N)cc1 | - | - | - | - | 41.0 | -
CCOC(=O)c1c(NC(=O)CSc2nnc(CNc3ccc(F)cc3)o2)sc(C)c1C | - | - | - | - | 38.3 | -
Cc1ccccc1-n1c(SCc2c(C)noc2C)nnc1-c1c[nH]c2ccccc12 | - | - | - | - | - | -
CCOC(=O)CN1C(=O)SC(CC(=O)Nc2nccs2)C1=O (centres undefined) | - | - | - | - | - | -
CCOc1ccc2cc(/C=C/C(=O)c3ccco3)c(Cl)nc2c1 | - | - | 53 | - | - | -
COc1ccc2nc(NC(=O)C3COc4ccccc4O3)sc2c1 (centres undefined) | - | - | - | - | 35.6 | -
COCCNC(=O)CN(c1cc(Cl)ccc1OC)S(C)(=O)=O | - | - | - | - | - | -
CCCCOc1ccc(Cl)cc1CSc1n[nH]c(C)n1 | - | - | - | - | - | -
CCOCCCNC(=O)Cc1c(C(=O)O)[nH]c2ccc(Cl)cc12 | - | - | - | - | - | -
CCCc1ccc(Oc2cn[nH]c2-c2ccc(O)c(C)c2O)cc1 | . | . | . | 80 | 92 | .
COc1ccc(-c2cc(C(F)(F)F)n3nc(C)cc3n2)cc1 | - | - | - | - | - | -
CCCc1cc(NCCCCO)n2c(nc3ccccc32)c1C#N | - | - | - | 34.9 | - | -
O=C(NC1CCCC1)C(c1ccsc1)N(C(=O)Cc1cccs1)c1cccc(F)c1 (centres undefined) | - | - | - | - | - | -
Cc1ccc(Cl)cc1N1CCN(C(=O)c2cc3c(=O)n(C)c4ccccc4c3n2C)CC1 | - | - | - | - | 45 | -
O=C1c2ccccc2C(Nc2ccc3c(c2)OCCO3)N1Cc1ccc2c(c1)OCO2 (centres undefined) | - | - | - | - | - | -
CC(C)OCCCn1c(=N)c(C(N)=S)cc2c(=O)n3ccccc3nc21 | - | - | 66 | - | - | -
CCCCCCCCOc1ccc(C2OC34CCCCC3C(C#N)(C#N)C2(C#N)C(=N)O4)cc1 (centres undefined) | - | - | 42.9 | - | - | -
CCCOc1nc2c(c(=O)n(C)c(=O)n2C)n1Cc1cccc2ccccc12 | - | - | - | - | 37 | -
CN(C)S(=O)(=O)c1cccc(NC(=S)Nc2ccc(Cl)cc2Cl)c1 | - | - | - | - | - | -
